In ChEMBL document CHEMBL1158519, “Syntheses and antibacterial activity studies of new oxazolidinones from nitroso Diels-Alder chemistry” (2010):

Key:
Format in all cases: functional
Details in all cases: read-out: DIZ
[1] = test system: Escherichia coli; experiment: Antimicrobial activity against Escherichia coli ATCC 25922 at 2 mM after overnight incubation by agar diffusion method
Summary of the method: (§1)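 Agar diffusion: 9 mm wells cut in Standard I Nutrient Agar or Mueller Hinton II agar, each loaded with 50 µl of a 2.0 mM compound solution in 1:9 DMSO:MeOH. Ciprofloxacin was run as control at 5 µg/mL in H2O. Plates were incubated at 37 °C for 24 h, and the inhibition zone diameter was read in mm. Zones were flagged as partially clear, unclear with colonies, or faint.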

[2] = test system: Mycolicibacterium vaccae; experiment: Antimicrobial activity against Mycobacterium vaccae IMET 10670 at 2 mM after overnight incubation by agar diffusion method; summary of the method: as §1
[3] = test system: Micrococcus luteus; experiment: Antimicrobial activity against Micrococcus luteus ATCC 10240 at 2 mM after overnight incubation by agar diffusion method; summary of the method: as §1
[4] = test system: Staphylococcus aureus; experiment: Antimicrobial activity against wild type Staphylococcus aureus SG 511 at 2 mM after overnight incubation by agar diffusion method; summary of the method: as §1
[5] = test system: Pseudomonas aeruginosa; experiment: Antimicrobial activity against Pseudomonas aeruginosa K799/61 mutant at 2 mM after overnight incubation by agar diffusion method
Summary of the method: (§2)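 Agar well diffusion: 50 µl of a 2.0 mM solution in 1:9 DMSO:MeOH placed in 9 mm wells cut in nutrient agar or Mueller Hinton II agar; plates incubated 37 °C for 24 h, then inhibition zone diameter measured in mm. Zones scored as clear, partially clear, unclear (many colonies inside) or faint. Ciprofloxacin positive control at 5 µg/mL in water.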

[6] = test system: Pseudomonas aeruginosa; experiment: Antimicrobial activity against wild type Pseudomonas aeruginosa K799 at 2 mM after overnight incubation by agar diffusion method; summary of the method: as §1
[7] = test system: Enterococcus faecalis; experiment: Antimicrobial activity against Enterococcus faecalis ATCC 49532 at 2 mM after overnight incubation by agar diffusion method; summary of the method: as §1
[8] = test system: Bacillus subtilis; experiment: Antimicrobial activity against Bacillus subtilis ATCC 6633 at 2 mM after overnight incubation by agar diffusion method; summary of the method: as §1
[9] = test system: Escherichia coli; experiment: Antimicrobial activity against Escherichia coli X580 at 2 mM after overnight incubation by agar diffusion method
[10] = test system: Staphylococcus aureus; experiment: Antimicrobial activity against methicillin-resistant Staphylococcus aureus 143/93 at 2 mM after overnight incubation by agar diffusion method; summary of the method: as §2
[11] = test system: Enterococcus faecalis; experiment: Antimicrobial activity against vancomycin-resistant Enterococcus faecalis 1528 at 2 mM after overnight incubation by agar diffusion method; summary of the method: as §2

Row | Structure (SMILES) | zone of inhibition at 2000 µM [1] [mm] | zone of inhibition at 2000 µM [2] [mm] | zone of inhibition at 2000 µM [3] [mm] | zone of inhibition at 2000 µM [4] [mm] | zone of inhibition at 2000 µM [5] [mm] | zone of inhibition at 2000 µM [6] [mm] | zone of inhibition at 2000 µM [7] [mm] | zone of inhibition at 2000 µM [8] [mm] | zone of inhibition at 2000 µM [9] [mm] | zone of inhibition at 2000 µM [10] [mm] | zone of inhibition at 2000 µM [11] [mm]
1 | O=C1O[C@@H](COC(=O)N2OC3C=CC2C3)CN1c1ccc(N2CC[S+]([O-])CC2)c(F)c1 (stereo not given in full) | 0 | 35 | 22 | 18 | 11 | 0 | 19 | 21 |  |  | 
2 | O=C(NO)OC[C@H]1CN(c2ccc(N3CCSCC3)c(F)c2)C(=O)O1 | 0 |  | 33 | 16 | 0 | 0 | 16 | 16 | 20 |  | 
3 | O=C(NO)OC[C@H]1CN(c2ccc(N3CCOCC3)c(F)c2)C(=O)O1 | 12 |  | 37 | 18 | 0 | 0 | 22 | 23 | 0 |  | 
4 | CC(C)(C)OC(=O)N1CCN(c2ccc(N3C[C@H](CO)OC3=O)cc2F)CC1 | 0 |  | 34.5 | 24 | 10 | 0 | 21 | 23 |  |  | 
5 | O=C1O[C@@H](CO)CN1c1ccc(N2CCOCC2)c(F)c1 | 0 | 43 | 38 | 23 | 11 | 0 | 21 | 26 |  |  | 
6 | O=C1O[C@@H](CO)CN1c1ccc(N2CCSCC2)c(F)c1 | 0 | 43 | 41 | 24 | 11 | 0 | 21.5 | 26 |  |  | 
7 | O=C(N[C@H]1C=C[C@@H](O)C1)OC[C@H]1CN(c2ccc(N3CCOCC3)c(F)c2)C(=O)O1 |  | 18 |  | 15 | 0 |  |  | 14 |  | 14 | 12
8 | O=C(N[C@H]1C=C[C@@H](O)CC1)OC[C@H]1CN(c2ccc(N3CCOCC3)c(F)c2)C(=O)O1 |  | 0 |  | 14 | 0 |  |  | 13 |  | 14 | 12
9 | O=C(N[C@H]1C=C[C@@H](O)CC1)OC[C@H]1CN(c2ccc(N3CCSCC3)c(F)c2)C(=O)O1 | 0 | 0 | 14 | 0 | 10 | 0 | 12 | 12 |  |  | 
10 | CC(C)(C)OC(=O)N1CCN(c2ccc(N3C[C@H](COC(=O)NO)OC3=O)cc2F)CC1 | 12 |  | 33 | 17 | 0 | 0 | 20 | 22 | 0 |  | 
